Reference: publication PMC4407950 (Journal of Clinical Pharmacology, 2014)
Like-named read-outs stand apart in the source and are kept apart here.

Legend:
[1] = cited from earlier work
[2] = format: in vivo, human; conditions: for AUC(0–∞), ratio of geometric least-squares means (90% confidence interval) / C24, ratio of geometric least-squares means (90% confidence interval) / Cmax, ratio of geometric least-squares means (90% confidence interval) / reduction of plasma dolutegravir AUC(0–∞) / reduction of plasma dolutegravir C24 / reduction of plasma dolutegravir Cmax: fasted; for Tmax: human, plasma, oral, median (range)
In short: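 Healthy adults were randomized to 2 cohorts of 4 treatments: test compound 50 mg single dose fasted, then with calcium supplement (1,200 mg) or iron supplement (324 mg) fasted, with a ~30% fat meal, or 2 h before the supplement fasted. Washout was ≥7 days. K2EDTA plasma was sampled predose to 48 h. Noncompartmental parameters were log-transformed and fitted by mixed model, giving geometric LS mean ratios with 90% CI.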

Safety evaluation = format: in vivo, human; conditions: for subjects who experienced AEs: six subjects
In short: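 Subjects were housed from Day −1 to Day 3 of each crossover period. Each period included serum chemistry, hematology, urinalysis, vital signs and 12-lead ECG. Adverse events were monitored through the treatment phase and at follow-up 7–14 days after the last dose.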

[3] = in the absence of added supplement; cited from earlier work
[4] = Maalox 2 hours after dolutegravir administration
[5] = concurrent administration of Maximum Strength Maalox, fasted
[6] = Dolutegravir 2 h prior + CC, fasted vs. dolutegravir alone
[7] = Dolutegravir 2 h prior + FF, fasted vs. dolutegravir alone
[8] = Dolutegravir + CC, fasted vs. dolutegravir alone
[9] = Dolutegravir + CC, fed vs. dolutegravir + CC
[10] = Dolutegravir + CC, fed vs. dolutegravir alone
[11] = Dolutegravir + FF, fasted vs. dolutegravir alone
[12] = Dolutegravir + FF, fed vs. dolutegravir + FF
[13] = Dolutegravir + FF, fed vs. dolutegravir alone
[14] = co-administered with calcium carbonate 1,200 mg
[15] = co-administered with ferrous fumarate 324 mg

- AUC(0–∞), ratio of geometric least-squares means (90% confidence interval) [2, 6]: 0.94 (0.72, 1.23)
- C24, ratio of geometric least-squares means (90% confidence interval) [2, 6]: 0.90 (0.68, 1.19)
- Cmax, ratio of geometric least-squares means (90% confidence interval) [2, 6]: 1.00 (0.78, 1.29)
- AUC(0–∞), ratio of geometric least-squares means (90% confidence interval) [2, 7]: 0.95 (0.77, 1.15)
- C24, ratio of geometric least-squares means (90% confidence interval) [2, 7]: 0.92 (0.74, 1.13)
- Cmax, ratio of geometric least-squares means (90% confidence interval) [2, 7]: 0.99 (0.81, 1.21)
- AUC(0–∞), ratio of geometric least-squares means (90% confidence interval) [2, 8]: 0.61 (0.47, 0.80)
- C24, ratio of geometric least-squares means (90% confidence interval) [2, 8]: 0.61 (0.47, 0.80)
- Cmax, ratio of geometric least-squares means (90% confidence interval) [2, 8]: 0.63 (0.50, 0.81)
- AUC(0–∞), ratio of geometric least-squares means (90% confidence interval) [2, 9]: 1.78 (1.36, 2.33)
- C24, ratio of geometric least-squares means (90% confidence interval) [2, 9]: 1.76 (1.33, 2.33)
- Cmax, ratio of geometric least-squares means (90% confidence interval) [2, 9]: 1.70 (1.32, 2.18)
- AUC(0–∞), ratio of geometric least-squares means (90% confidence interval) [2, 10]: 1.09 (0.84, 1.43)
- C24, ratio of geometric least-squares means (90% confidence interval) [2, 10]: 1.08 (0.81, 1.42)
- Cmax, ratio of geometric least-squares means (90% confidence interval) [2, 10]: 1.07 (0.83, 1.38)
- AUC(0–∞), ratio of geometric least-squares means (90% confidence interval) [2, 11]: 0.46 (0.38, 0.56)
- C24, ratio of geometric least-squares means (90% confidence interval) [2, 11]: 0.44 (0.36, 0.54)
- Cmax, ratio of geometric least-squares means (90% confidence interval) [2, 11]: 0.43 (0.35, 0.52)
- AUC(0–∞), ratio of geometric least-squares means (90% confidence interval) [2, 12]: 2.14 (1.76, 2.61)
- C24, ratio of geometric least-squares means (90% confidence interval) [2, 12]: 2.28 (1.85, 2.81)
- Cmax, ratio of geometric least-squares means (90% confidence interval) [2, 12]: 2.41 (1.97, 2.94)
- AUC(0–∞), ratio of geometric least-squares means (90% confidence interval) [2, 13]: 0.98 (0.81, 1.20)
- C24, ratio of geometric least-squares means (90% confidence interval) [2, 13]: 1.00 (0.81, 1.23)
- Cmax, ratio of geometric least-squares means (90% confidence interval) [2, 13]: 1.03 (0.84, 1.26)
- reduction of plasma dolutegravir AUC(0–∞) [2, 14]: 39%
- reduction of plasma dolutegravir C24 [2, 14]: 39%
- reduction of plasma dolutegravir Cmax [2, 14]: 37%
- reduction of plasma dolutegravir AUC(0–∞) [2, 15]: 54%
- reduction of plasma dolutegravir C24 [2, 15]: 56%
- reduction of plasma dolutegravir Cmax [2, 15]: 57%
- plasma exposures, dose separation ([2]; dolutegravir fasted 2 hours prior to calcium carbonate or ferrous fumarate): counteracted the effect
- plasma exposures, co-administration with supplement and a meal ([2]; dolutegravir with calcium carbonate or ferrous fumarate, fed (moderate-fat meal)): counteracted the effect
- Tmax ([2]; dolutegravir 50 mg + calcium carbonate 1,200 mg, fed (moderate-fat meal), n = 11): 3 h
- Tmax ([2]; dolutegravir 50 mg + ferrous fumarate 324 mg, fed (moderate-fat meal), n = 10): 3.5 h
- increase of dolutegravir AUC by a moderate-fat meal ([2]; in the presence of calcium carbonate): 78%
- increase of dolutegravir AUC by a moderate-fat meal ([2]; in the presence of ferrous fumarate): 114%
- effect of co-administration on tmax of dolutegravir ([2]; with calcium carbonate or ferrous fumarate): no effect
SMILES: C[C@@H]1CCO[C@H]2Cn3cc(C(=O)NCc4ccc(F)cc4F)c(=O)c(O)c3C(=O)N12 [Dolutegravir]
- decrease of dolutegravir mean AUC [1, 4]: 26%
- decrease of dolutegravir mean C24 [1, 4]: 30%
- decrease of dolutegravir mean Cmax [1, 4]: 18%
- effect of omeprazole on dolutegravir exposure ([1]; clinical study in humans): no effect
- decrease of dolutegravir mean AUC [1, 5]: 74%
- decrease of dolutegravir mean C24 [1, 5]: 74%
- decrease of dolutegravir mean Cmax [1, 5]: 72%
- subjects who experienced AEs (Safety evaluation; Cohort 1 (calcium carbonate)): 50%
- subjects who experienced AEs (Safety evaluation; Cohort 2 (ferrous fumarate)): 50%
- severity of all adverse events (Safety evaluation; both cohorts): Grade 1
- changes in mean or median hematology or clinical chemistry values (Safety evaluation; human, in vivo): No consistent, treatment-related, or clinically significant changes
- changes in vital signs or ECGs (Safety evaluation; human, in vivo): No clinically significant changes
- increase of dolutegravir AUC by a moderate-fat meal [3]: 41%
